Activity calls are given as the source filed them. No cut-off for these calls is given here.
Key:
[1] = test system: RS4-11; test: Antiproliferative activity against human RS4:11 cells after 72 hrs by MTT assay; assay type: functional, cell-based; details: RS4-11, 72 h
Procedure, shortened: (§1)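 Cells in medium with 10% FBS, seeded at 8×10^3 per well, 18 h at 37 °C, 5% CO2, then graded compound concentrations (DMSO ≤0.25%) for 72 h. Viability by MTT. […] Mean ± SE of dose-response curves from at least three independent experiments.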

[2] = test system: A549; test: Antiproliferative activity against human A549 cells after 72 hrs by MTT assay; assay type: functional, cell-based; details: A549, 72 h
[3] = test system: HeLa; test: Antiproliferative activity against human HeLa cells after 72 hrs by MTT assay; assay type: functional, cell-based
[4] = test system: HT-29; test: Antiproliferative activity against human HT-29 cells after 72 hrs by MTT assay; assay type: functional, cell-based; details: HT-29, 72 h
[5] = test system: Jurkat; test: Antiproliferative activity against human Jurkat cells after 72 hrs by MTT assay; assay type: functional, cell-based; procedure, shortened: as §1
[6] = target: Tubulin (Bos taurus, UniProt Q6B856+Q862L2+Q862F3); test: Inhibition of bovine brain tubulin polymerization after 20 mins
Procedure, shortened: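 Bovine brain tubulin (10 μM) preincubated with varying compound concentrations in 0.8 M monosodium glutamate, pH 6.6, at 30 °C, then chilled to 0 °C. 0.4 mM GTP added, mixtures warmed to 30 °C, assembly followed by turbidity at 350 nm.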

[7] = target: Tubulin (Bos taurus) (UniProt Q6B856+Q862L2+Q862F3); test: Inhibition of [3H]-colchicine binding to bovine brain tubulin at 1 to 5 uM after 20 mins relative to control
Procedure, shortened: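 Colchicine-binding inhibition in mixtures of 1 μM tubulin, 5 μM [3H]colchicine and test compound at 1 or 5 μM.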

[8] = target: T1, Epidermal growth factor receptor (Homo sapiens, UniProt P00533); test: Inhibition of wild type EGFR (unknown origin) by bioluminescent ADP-glo kinase assay
[9] = target: T2, Vascular endothelial growth factor receptor 2 (Homo sapiens, UniProt P35968); test: Inhibition of wild type VEGFR2 (unknown origin) by bioluminescent ADP-glo kinase assay
[10] = target: T1, Epidermal growth factor receptor; test: Inhibition of EGF-induced EGFR phosphorylation at Y1068 in human HeLa cells pretreated for 6 hrs followed by EGF cells and measured after 15 mins by Western blot analysis; assay type: cell-based
Procedure, shortened: (§2)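 HeLa cells treated 6 h with compound (10-1000 nM) or erlotinib, then stimulated with EGF for 15 min. EGF level is given as 50 ng/mL in the methods and 30 ng/mL in the figure legend. Lysates immunoblotted for total EGFR and phospho-Y1068, with β-actin as loading control.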

[11] = target: T1, Epidermal growth factor receptor; test: Inhibition of EGF-induced EGFR phosphorylation at Y1068 in human HeLa cells at 1 uM pretreated for 6 hrs followed by EGF cells and measured after 15 mins by Western blot analysis; assay type: cell-based; procedure, shortened: as §2
[12] = test system: HeLa; test: Induction of cell cycle arrest in human HeLa cells assessed as arrest in mitotic phase at 50 nM after 24 hrs by p-histone H3 antibody staining based flow cytometry (reference value: 1.32%); assay type: functional
[13] = test system: HeLa; test: Induction of cell cycle arrest in human HeLa cells assessed as arrest in mitotic phase at 100 nM after 24 hrs by p-histone H3 antibody staining based flow cytometry (reference value: 1.32%); assay type: functional
[14] = test system: HeLa; test: Induction of apoptosis in human HeLa cells at 50 nM after 24 to 48 hrs by Annexin V/propidium iodide-double staining-based flow cytometry; assay type: functional, cell-based; details: TDE = time-dependent effect
Procedure, shortened: (§3)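 HeLa or Jurkat cells exposed 24 or 48 h, then double-labelled with annexin-V-FITC and PI and analysed by flow cytometry for phosphatidylserine exposure.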

[15] = test system: Jurkat; test: Induction of apoptosis in human Jurkat cells at 50 nM after 24 to 48 hrs by Annexin V/propidium iodide-double staining-based flow cytometry; assay type: functional, cell-based; details: TDE = time-dependent effect; procedure, shortened: as §3
[16] = test system: HeLa; test: Induction of ROS generation in human HeLa cells at 50 nM after 12 hrs by 2,7-dichlorodihydrofluorescein diacetate-staining based flow cytometry; assay type: functional, cell-based
Procedure, shortened: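 HeLa cells exposed 3, 6, 12 or 24 h to 50, 100 or 250 nM, then stained with JC-1 for mitochondrial potential or H2-DCFDA for ROS. Analysed by flow cytometry.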

[17] = test system: HeLa; test: Induction of apoptosis in human HeLa cells assessed as decrease in bcl2 expression at 50 to 100 nM after 24 to 48 hrs by Western blot analysis; assay type: functional, cell-based
Procedure, shortened: (§4)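 HeLa cells incubated with compound at indicated concentrations and times, then washed in ice-cold PBS and lysed 30 min on ice. 10 µg protein per lane run on SDS-PAGE, transferred to PVDF and blocked overnight at 4 °C in 5% BSA. Probed 2 h at room temperature for PARP, Mcl-1 or Bcl-2, detected by ECL, and reprobed for β-actin as loading control.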

[18] = test system: HeLa; test: Induction of apoptosis in human HeLa cells assessed as decrease in […] expression at 50 to 100 nM after 24 to 48 hrs by Western blot analysis; assay type: functional, cell-based; procedure, shortened: as §4
[19] = test system: HUVEC; test: Antivascular activity in HUVEC assessed as effect on nodes at 10 to 100 nM after 1 hr by matrigel assay; assay type: functional, cell-based; details: Homo sapiens
Procedure, shortened: (§5)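 HUVECs (primary cord-derived, passages 1-6), 6×10^4 cells per well on Matrigel, left 6 h to form capillary tubes. Compound at 10 or 100 nM then added for 1 h. Five fields per well photographed at 10x, and network dimensional/topological parameters quantified. Mean ± S.E.M. of three independent experiments.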

[20] = test system: HUVEC; test: Antivascular activity in HUVEC assessed as effect on master junction at 10 to 100 nM after 1 hr by matrigel assay; assay type: functional, cell-based; details: Homo sapiens; procedure, shortened: as §5
[21] = test system: HUVEC; test: Antivascular activity in HUVEC assessed as effect on segment length at 10 to 100 nM after 1 hr by matrigel assay; assay type: functional, cell-based; details: Homo sapiens; procedure, shortened: as §5
[22] = test system: HUVEC; test: Antivascular activity in HUVEC assessed as effect on total branching length at 10 to 100 nM after 1 hr by matrigel assay; assay type: functional, cell-based; details: Homo sapiens; procedure, shortened: as §5
[23] = test system: HUVEC; test: Antivascular activity in HUVEC assessed as effect on mesh area at 10 to 100 nM after 1 hr by matrigel assay; assay type: functional, cell-based; details: Homo sapiens; procedure, shortened: as §5
[24] = test system: HUVEC; test: Antivascular activity in HUVEC assessed as effect on number of meshes at 10 to 100 nM after 1 hr by matrigel assay; assay type: functional, cell-based; details: Homo sapiens; procedure, shortened: as §5
[25] = test system: B16; test: Antitumor activity against mouse B16 cells allografted in C57BL/6 mouse assessed as reduction in tumor burden at 3 mg/kg, ip dosing starting on day 9 post tumor injection administered […] on day 9,11, 13 and 15 relative to control; assay type: functional; set-up: scale not given: the % may be the effect or the level left
Procedure, shortened: (§6)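 Six-week-old male C57BL/6 mice injected subcutaneously in the dorsolateral flank with 2.5×10^5 BL6-B16 melanoma cells in PBS. Once tumors were palpable, ip dosing every other day on days 9, 11, 13 and 15 at 3 or 7.5 mg/kg in 50 µL DMSO. Vehicle controls; CA-4P 30 mg/kg reference. Tumor volume and body weight tracked; 5 mice/group, mean ± SEM.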

[26] = test system: B16; test: Antitumor activity against mouse B16 cells allografted in C57BL/6 mouse assessed as reduction in tumor burden at 7.5 mg/kg, ip dosing starting on day 9 post tumor injection administered […] on day 9,11, 13 and 15 relative to control; assay type: functional; set-up: scale not given: the % may be the effect or the level left; procedure, shortened: as §6
[27] = Toxicity in C57BL/6 mouse allografted with mouse B16 cells assessed as body weight loss at 3 to 7.5 mg/kg, ip dosing starting on day 9 post tumor injection administered […] on day 9,11, 13 and 15; assay type: organism-based; details: in vivo; procedure, shortened: as §6
[28] = test system: B16; test: Antiproliferative activity against mouse B16 cells after 72 hrs by MTT assay; assay type: functional, cell-based; details: B16, 72 h
[29] = test system: HeLa; test: Induction of cell cycle arrest in human HeLa cells assessed as accumulation at G2/M phase at 25 nM after 24 hrs by propidium iodide-stained flow cytometry; assay type: functional, cell-based
Procedure, shortened: (§7)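 5×10^5 HeLa or Jurkat cells exposed 24 h, then collected, fixed in ice-cold 70% ethanol, treated with lysis buffer containing RNase A and 0.1% Triton X-100, and stained with PI. DNA content by flow cytometry. Mean ± SEM, three independent experiments.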

[30] = test system: Jurkat; test: Induction of cell cycle arrest in human Jurkat cells assessed as accumulation at G2/M phase at 25 nM after 24 hrs by propidium iodide-stained flow cytometry; assay type: functional, cell-based; procedure, shortened: as §7
[31] = Cytotoxicity against HUVEC assessed as inhibition of cell growth; assay type: cell-based; details: human, HUVEC cells
[32] = target: T2, Vascular endothelial growth factor receptor 2; test: Inhibition of VEGFR2 (unknown origin)

T1 sequence (P00533 whole entry): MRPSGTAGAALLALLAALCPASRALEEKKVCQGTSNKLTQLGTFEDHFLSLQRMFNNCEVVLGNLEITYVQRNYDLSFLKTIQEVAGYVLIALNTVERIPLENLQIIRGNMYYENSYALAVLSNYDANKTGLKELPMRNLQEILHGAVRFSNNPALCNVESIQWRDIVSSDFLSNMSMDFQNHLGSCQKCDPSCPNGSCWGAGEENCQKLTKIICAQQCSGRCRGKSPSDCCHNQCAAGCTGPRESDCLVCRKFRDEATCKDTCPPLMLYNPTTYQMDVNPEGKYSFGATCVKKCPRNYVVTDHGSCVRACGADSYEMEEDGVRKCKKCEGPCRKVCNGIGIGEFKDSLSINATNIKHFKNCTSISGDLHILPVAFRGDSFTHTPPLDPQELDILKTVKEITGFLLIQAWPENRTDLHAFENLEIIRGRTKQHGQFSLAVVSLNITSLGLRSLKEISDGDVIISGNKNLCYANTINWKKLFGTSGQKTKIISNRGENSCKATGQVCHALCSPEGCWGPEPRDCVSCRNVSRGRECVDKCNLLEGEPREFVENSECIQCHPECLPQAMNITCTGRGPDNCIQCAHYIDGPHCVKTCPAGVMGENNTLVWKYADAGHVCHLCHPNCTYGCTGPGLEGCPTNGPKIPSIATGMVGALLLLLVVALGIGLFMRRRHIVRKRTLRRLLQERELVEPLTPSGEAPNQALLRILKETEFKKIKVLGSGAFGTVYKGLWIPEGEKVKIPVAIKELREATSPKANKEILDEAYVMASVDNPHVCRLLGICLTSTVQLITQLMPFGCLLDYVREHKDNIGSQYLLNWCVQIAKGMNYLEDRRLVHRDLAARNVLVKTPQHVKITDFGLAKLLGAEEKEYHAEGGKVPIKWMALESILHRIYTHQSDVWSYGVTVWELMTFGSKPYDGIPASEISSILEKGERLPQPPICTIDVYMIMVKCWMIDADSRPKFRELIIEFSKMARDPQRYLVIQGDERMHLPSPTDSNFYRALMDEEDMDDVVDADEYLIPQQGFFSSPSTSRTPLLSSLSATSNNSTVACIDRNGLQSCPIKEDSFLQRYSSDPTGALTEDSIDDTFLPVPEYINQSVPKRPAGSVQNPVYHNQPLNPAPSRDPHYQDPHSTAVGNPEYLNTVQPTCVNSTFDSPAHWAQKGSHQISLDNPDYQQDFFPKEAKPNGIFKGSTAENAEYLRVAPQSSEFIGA
T2 sequence (P35968 whole entry): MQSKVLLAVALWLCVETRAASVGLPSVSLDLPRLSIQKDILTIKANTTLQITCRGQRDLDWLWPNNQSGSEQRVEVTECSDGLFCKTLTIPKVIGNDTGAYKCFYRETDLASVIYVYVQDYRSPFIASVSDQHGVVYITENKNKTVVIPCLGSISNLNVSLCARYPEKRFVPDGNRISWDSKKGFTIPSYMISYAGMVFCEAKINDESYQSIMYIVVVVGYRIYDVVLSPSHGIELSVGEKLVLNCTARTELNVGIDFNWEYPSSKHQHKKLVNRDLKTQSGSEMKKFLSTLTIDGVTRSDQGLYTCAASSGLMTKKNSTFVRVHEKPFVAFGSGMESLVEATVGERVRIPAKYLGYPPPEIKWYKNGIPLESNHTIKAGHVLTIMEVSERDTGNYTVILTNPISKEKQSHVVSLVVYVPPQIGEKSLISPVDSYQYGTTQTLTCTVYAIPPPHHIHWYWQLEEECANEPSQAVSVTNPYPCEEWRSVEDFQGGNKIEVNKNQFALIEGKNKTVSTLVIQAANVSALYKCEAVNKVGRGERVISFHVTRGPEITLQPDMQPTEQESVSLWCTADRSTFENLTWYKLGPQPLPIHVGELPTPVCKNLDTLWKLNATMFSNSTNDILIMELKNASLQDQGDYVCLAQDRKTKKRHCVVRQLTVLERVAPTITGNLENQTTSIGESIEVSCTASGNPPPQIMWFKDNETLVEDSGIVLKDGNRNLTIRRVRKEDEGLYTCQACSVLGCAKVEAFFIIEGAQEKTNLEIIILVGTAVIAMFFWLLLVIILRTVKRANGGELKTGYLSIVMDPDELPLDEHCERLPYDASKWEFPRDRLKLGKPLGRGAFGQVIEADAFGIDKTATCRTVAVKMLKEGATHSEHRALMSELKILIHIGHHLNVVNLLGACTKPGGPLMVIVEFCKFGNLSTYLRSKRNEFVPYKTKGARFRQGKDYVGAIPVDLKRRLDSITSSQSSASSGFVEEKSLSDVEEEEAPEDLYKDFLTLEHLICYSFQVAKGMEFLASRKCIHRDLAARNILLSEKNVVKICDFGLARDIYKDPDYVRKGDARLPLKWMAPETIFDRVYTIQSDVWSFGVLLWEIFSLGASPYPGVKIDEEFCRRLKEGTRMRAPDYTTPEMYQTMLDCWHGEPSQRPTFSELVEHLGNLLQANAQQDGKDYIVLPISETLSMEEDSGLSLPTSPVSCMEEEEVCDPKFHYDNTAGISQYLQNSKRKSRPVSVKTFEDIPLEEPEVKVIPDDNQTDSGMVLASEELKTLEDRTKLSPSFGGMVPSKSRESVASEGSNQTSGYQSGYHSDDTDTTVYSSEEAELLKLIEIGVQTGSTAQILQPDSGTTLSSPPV

Question: With COc1ccc(/C=C\c2cc(OC)c(OC)c(OC)c2)cc1O [COMBRETASTATIN A4] as the molecule, how does the IC50 [1] read?
Answer: 1 nM

Question: For COc1cc(Nc2ncnc3cc(-c4ccc(C)cc4)sc23)cc(OC)c1OC, which IC50 [2] is on record?
Answer: 19 nM

Question: What about the IC50 [3] of the same molecule?
Answer: 1 nM

Question: And the IC50 [4]?
Answer: 20 nM

Question: What about the IC50 [5] of the same molecule?
Answer: 1 nM

Question: And the IC50 [1]?
Answer: 2 nM

Question: What about the IC50 [6] of the same molecule?
Answer: 710 nM

Question: What about the inhibition [7] of the same molecule?
Answer: 76%

Question: What about the IC50 [8] of the same molecule?
Answer: 30 nM

Question: And the IC50 [9]?
Answer: > 1000 nM

Question: And the inhibition [10]?
Answer: Dose-dependent effect

Question: And the inhibition [11]?
Answer: Active

Question: What about the Activity [12] of the same molecule?
Answer: 36.8 - 38%

Question: And the Activity [13]?
Answer: 49.4 - 50%

Question: And the Activity [14]?
Answer: Tde

Question: What about the Activity [15] of the same molecule?
Answer: Tde

Question: What about the Activity [16] of the same molecule?
Answer: Active

Question: What about the Activity [17] of the same molecule?
Answer: Active

Question: What about the Activity [18] of the same molecule?
Answer: Active

Question: And the Activity [19]?
Answer: Active

Question: And the Activity [20]?
Answer: Active

Question: What about the Activity [21] of the same molecule?
Answer: Active

Question: And the Activity [22]?
Answer: Active

Question: And the Activity [23]?
Answer: Active

Question: And the Activity [24]?
Answer: Active

Question: What about the Activity [25] of the same molecule?
Answer: 28%

Question: What about the Activity [26] of the same molecule?
Answer: 52.5%

Question: What about the Activity [27] of the same molecule?
Answer: Non-Toxic

Question: And the IC50 [28]?
Answer: 23.4 nM

Question: What about the Activity [29] of the same molecule?
Answer: Active

Question: And the Activity [30]?
Answer: Active

Question: And the GI50 [31]?
Answer: 56 nM

Question: Which IC50 [32] does the source give for Cc1cc2cc(Nc3ncnc4cc(-c5ccccc5)sc34)ccc2[nH]1 here?
Answer: 140 nM

Question: Which IC50 [2] does the source give for COc1cc(Nc2ncnc3cc(-c4ccccc4)sc23)cc(OC)c1OC here?
Answer: 2300 nM

Question: And the IC50 [3]?
Answer: 170 nM

Question: And the IC50 [4]?
Answer: 350 nM

Question: And the IC50 [5]?
Answer: 10 nM

Question: What about the IC50 [1] of the same molecule?
Answer: 260 nM

Question: What about the IC50 [6] of the same molecule?
Answer: 10000 nM

Question: And the IC50 [8]?
Answer: 23 nM

Question: And the IC50 [9]?
Answer: > 1000 nM

Question: What does the source list for COc1cccc(-c2cc3ncnc(Nc4cc(OC)c(OC)c(OC)c4)c3s2)c1?
Answer: IC50 [2]: 8800 nM; IC50 [3]: 3200 nM; IC50 [4]: 3300 nM; IC50 [5]: 3000 nM; IC50 [1]: 5400 nM

Question: Which results are given for COc1cc(Nc2ncnc3cc(-c4ccc(Br)cc4)sc23)cc(OC)c1OC?
Answer: IC50 [2]: 530 nM; IC50 [3]: 220 nM; IC50 [4]: 150 nM; IC50 [5]: 30 nM; IC50 [1]: 190 nM; IC50 [6]: 2500 nM; inhibition [7]: 35%; IC50 [8]: 326 nM

Question: Which results are given for COc1cc(Nc2ncnc3cc(-c4ccc(Cl)cc4)sc23)cc(OC)c1OC?
Answer: IC50 [2]: 600 nM; IC50 [3]: 90 nM; IC50 [4]: 87 nM; IC50 [5]: 3 nM; IC50 [1]: 5 nM; IC50 [6]: 3300 nM; inhibition [7]: 36%; IC50 [8]: 273 nM

— ChEMBL document CHEMBL4368913, “Design, Synthesis, and Biological Evaluation of 6-Substituted Thieno[3,2- d]pyrimidine Analogues as Dual Epidermal Growth Factor Receptor Kinase and Microtubule Inhibitors” (J Med Chem, 2019)
